This passage reports Blood glucose results from ChEMBL document CHEMBL1124352, “Oral hypoglycemic agents. Discovery and structure-activity relationships of phenacylimidazolium halides” (1989).

One assay relates to Mus musculus. Kind of assay: Percent blood glucose level in mice 2 hours after peroral administration of compound (100 mg/kg). In kind it is functional. The method in brief:
(§1)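 Viable yellow obese diabetic mice, six per group, gavaged with 100 mg/kg in saline-2% Emulphor; six vehicle-gavaged controls. Tail blood taken before dosing and at 2 and 4 h. Glucose measured by glucose oxidase method on an autoanalyzer. Values expressed as percent of zero time, mean ±SE of six mice. Significance versus controls by Student's t test, p < 0.05.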
The compound `Cc1cc[n+](CC(=O)c2ccccc2)cc1.[Br-]` returned a Blood glucose of 105%.
Still for that read-out and setting: the result for `Cn1cc[n+](CC(=O)c2ccc(C#N)cc2)c1.[Br-]` reads 105%; that for `Cn1cc[n+](CC(=O)c2cccc(C(F)(F)F)c2)c1.[I-]`, 95%; that for `Cc1ccc(C(=O)Cn2ccc[n+]2C)cc1.[Br-]`, 83%.
For `Cn1cc[n+](C(C)(C)C(=O)c2ccccc2)c1.[Br-]`, the Blood glucose was found to be 104%.
Still for that read-out and setting: the result for `Cc1n(C)cc[n+]1CC(=O)c1ccccc1.[Cl-]` reads 90%; that for `COc1ccc(C(=O)C[n+]2ccn(C)c2)cc1.[Br-]`, 70%; that for `Cn1cc[n+](CC(=O)c2ccco2)c1.[Br-]`, 72%.
The same measure, in the same setting: next, `COc1cccc(C(=O)Cn2ccn(C)c2=O)c1`: 101%; `COc1ccc(C(=O)C[n+]2ccn(C)c2)cc1OC.[Br-]`: 86%; `CC(=O)C[n+]1ccn(-c2ccccc2)c1.[Cl-]`: 105%.
Same read-out and setting: next, `COc1cccc(C(=O)C[n+]2ccsc2)c1.[Br-]`: 105%; `CCCn1cc[n+](CC(=O)c2ccccc2)c1.[Cl-]`: 79%.
Compound `Cn1cc[n+](CC(=O)c2ccccc2F)c1.[Br-]` displayed a Blood glucose of 91%.
The same measure, in the same setting: next, `Cc1ccc(C(=O)C[n+]2cn(C)c(-c3ccccc3)c2-c2ccccc2)cc1.[Br-]`: 102%; `Cn1cc[n+](CC(=O)c2ccc(C(N)=O)cc2)c1.[Br-]`: 100%.
On the same count and under the same terms, the result for `Cc1ccc(C(=O)C[n+]2ccncc2)cc1.[Br-]` reads 122%; that for `Cc1ccc(C(=O)C[n+]2cc3ccccc3cn2)cc1.[Br-]`, 115%; that for `CCOc1cccc(C(=O)C[n+]2ccn(C)c2)c1.[Br-]`, 63%.
Same read-out and setting: next, `COc1cccc(C(=O)C[n+]2ccn(C(C)C)c2)c1.[Br-]`: 79%; `C[n+]1ccn(CC(=O)c2ccccc2)c1.[Br-]`: 74%.
The compound `COc1cccc(C(=O)C[N+]2=CN(C)CC2)c1.[Br-]` showed a Blood glucose of 81%.
The compound `Cn1cc[n+](C(C(=O)c2ccccc2)c2ccccc2)c1.[Cl-]` (stereo not drawn) registered a Blood glucose of 94%.
On the same count and under the same terms, the result for `Br.O=C(Cn1ccnc1)c1ccccc1` reads 103%.
Same read-out and setting: next, `Cc1ccc(C(=O)C[n+]2ccn(C)c2)cc1.[Br-]`: 57%; `COc1cc(OC)cc(C(=O)C[n+]2ccoc2)c1.[Br-]`: 95%.
On the same count and under the same terms, next, `Cc1ccccc1C(=O)C[n+]1ccn(C)c1.[Br-]`: 80%; `Cn1cc[n+](CC(=O)c2cccc3ccccc23)c1.[Br-]`: 90%; `CC(=O)Nc1cccc(C(=O)C[n+]2ccn(C)c2)c1.[Br-]`: 100%.
Take `Cc1ccc(C(=O)C[n+]2ccn(C)c2)c(C)c1.[Br-]`: the Blood glucose came to 62%.
On the same count and under the same terms, the result for `Cn1cc[n+](CC(=O)c2ccc3ccccc3c2)c1.[Br-]` reads 89%.
On the same count and under the same terms, the result for `Cn1cc[n+](CC(=O)c2ccc(-c3ccccc3)cc2)c1.[Br-]` reads 103%; that for `Cc1cc(C)c(C(=O)C[n+]2ccn(C)c2)c(C)c1.[Br-]`, 94%.
Same read-out and setting: next, `COc1cccc(C(O)C[n+]2ccn(C)c2)c1.[I-]` (stereo not drawn): 106%; `CO/N=C(/C[n+]1ccn(C)c1)c1ccc(C)cc1.[I-]`: 86%.
`COC(=O)Cn1cc[n+](CC(=O)c2ccccc2)c1.[Br-]` showed a Blood glucose of 89%.
The same measure, in the same setting: the result for `Cn1cc[n+](CC(=O)c2cccc(Cl)c2)c1.[Br-]` reads 107%; that for `Cn1cc[n+](CC(=O)c2ccc(Cl)cc2)c1.[Br-]`, 94%.
Same read-out and setting: next, `COc1cccc(C(=O)C[n+]2ccn(C)c2SC(C)C)c1.[Br-]`: 101%; `CC(C(=O)c1ccccc1)[n+]1ccn(C)c1.[Br-]` (stereo not drawn): 70%; `COc1cccc(C(=O)C[n+]2ccn(C)c2)c1OC.[Br-]`: 83%.
Same read-out and setting: the result for `COc1cc(OC)cc(C(=O)C[n+]2ccn(C)c2)c1.[Br-]` reads 83%.
With `Cc1cccc(C(=O)C[n+]2ccn(C)c2)c1.[Br-]`, the Blood glucose was 78%.
`Cc1ccc(C(=O)C[n+]2ccccn2)cc1.[Br-]` yielded a Blood glucose of 105%.
`COc1cccc(C(=O)Cn2ccnc2)c1` displayed a Blood glucose of 110%.
Same read-out and setting: next, `Cn1cc[n+](CC(=O)c2ccc(O)c(O)c2)c1.[Cl-]`: 108%; `Cn1cc[n+](CC(=O)c2ccc(Cl)c(Cl)c2)c1.[Br-]`: 94%; `COc1ccccc1C(=O)C[n+]1ccn(C)c1.[Br-]`: 90%.
On the same count and under the same terms, next, `COc1cccc(C(=O)C[n+]2ccn(C)c2)c1.[Br-]`: 58%.
The same measure, in the same setting: next, `Cc1ccc(S(=O)(=O)[O-])cc1.Cn1cc[n+](CC(=O)c2cccc(O)c2)c1`: 93%; `CCCOc1cccc(C(=O)C[n+]2ccn(C)c2)c1.[Br-]`: 63%.
`Cc1ccc(C(=O)C[n+]2ccn(C)c2)cc1C.[Br-]` displayed a Blood glucose of 83%.
The same measure, in the same setting: next, `COc1cccc(C(=O)Cn2ccn(C)c2=S)c1`: 99%.
Regarding `COc1cccc(C(=O)C[n+]2ccn(-c3ccccc3)c2)c1.[Br-]`, the Blood glucose came out at 96%.
Still for that read-out and setting: next, `COc1cccc(C(=O)CC[n+]2ccn(C)c2)c1.[I-]`: 91%.
In turn, `Cc1ccc(C(=O)C[n+]2csc3ccccc32)cc1.[Br-]` yielded a Blood glucose of 106%.
The same measure, in the same setting: next, `CCOc1ccc(C(=O)C[n+]2ccn(C)c2)cc1.[Br-]`: 103%; `CCc1ccc(C(=O)C[n+]2ccn(C)c2)cc1.[Br-]`: 77%.
`COc1ccc(OC)c(C(=O)C[n+]2ccn(C)c2)c1.[Br-]` gave a Blood glucose of 78%.

A further assay has as its system Mus musculus. Put plainly: Percent blood glucose level in mice 4 hours after peroral administration of compound (100 mg/kg). In kind it is functional. The method in brief:
as §1
Compound `Cc1cc[n+](CC(=O)c2ccccc2)cc1.[Br-]` came in with a Blood glucose of 103%.
Still for that read-out and setting: the result for `Cn1cc[n+](CC(=O)c2ccc(C#N)cc2)c1.[Br-]` reads 106%; that for `Cn1cc[n+](CC(=O)c2cccc(C(F)(F)F)c2)c1.[I-]`, 97%.
`Cc1ccc(C(=O)Cn2ccc[n+]2C)cc1.[Br-]`: the Blood glucose stood at 82%.
On the same count and under the same terms, next, `Cn1cc[n+](C(C)(C)C(=O)c2ccccc2)c1.[Br-]`: 113%.
The same measure, in the same setting: next, `Cc1n(C)cc[n+]1CC(=O)c1ccccc1.[Cl-]`: 81%; `COc1ccc(C(=O)C[n+]2ccn(C)c2)cc1.[Br-]`: 77%.
`Cn1cc[n+](CC(=O)c2ccco2)c1.[Br-]` gave a Blood glucose of 92%.
Same read-out and setting: the result for `COc1cccc(C(=O)Cn2ccn(C)c2=O)c1` reads 103%; that for `COc1ccc(C(=O)C[n+]2ccn(C)c2)cc1OC.[Br-]`, 81%.
In turn, `CC(=O)C[n+]1ccn(-c2ccccc2)c1.[Cl-]` registered a Blood glucose of 109%.
With `COc1cccc(C(=O)C[n+]2ccsc2)c1.[Br-]`, the Blood glucose is 123%.
Same read-out and setting: the result for `CCCn1cc[n+](CC(=O)c2ccccc2)c1.[Cl-]` reads 79%; that for `Cn1cc[n+](CC(=O)c2ccccc2F)c1.[Br-]`, 99%.
The same measure, in the same setting: the result for `Cc1ccc(C(=O)C[n+]2cn(C)c(-c3ccccc3)c2-c2ccccc2)cc1.[Br-]` reads 105%; that for `Cn1cc[n+](CC(=O)c2ccc(C(N)=O)cc2)c1.[Br-]`, 95%.
Same read-out and setting: next, `Cc1ccc(C(=O)C[n+]2ccncc2)cc1.[Br-]`: 112%.
Take `Cc1ccc(C(=O)C[n+]2cc3ccccc3cn2)cc1.[Br-]`: the Blood glucose turned out to be 108%.
Same read-out and setting: next, `CCOc1cccc(C(=O)C[n+]2ccn(C)c2)c1.[Br-]`: 64%.
The same measure, in the same setting: next, `COc1cccc(C(=O)C[n+]2ccn(C(C)C)c2)c1.[Br-]`: 83%; `C[n+]1ccn(CC(=O)c2ccccc2)c1.[Br-]`: 71%; `COc1cccc(C(=O)C[N+]2=CN(C)CC2)c1.[Br-]`: 97%.
On the same count and under the same terms, next, `Cn1cc[n+](C(C(=O)c2ccccc2)c2ccccc2)c1.[Cl-]` (stereo not drawn): 83%.
Turning to `Br.O=C(Cn1ccnc1)c1ccccc1`, the Blood glucose worked out at 90%.
Still for that read-out and setting: next, `Cc1ccc(C(=O)C[n+]2ccn(C)c2)cc1.[Br-]`: 53%.
On to `COc1cc(OC)cc(C(=O)C[n+]2ccoc2)c1.[Br-]`, for which the Blood glucose was found to be 97%.
`Cc1ccccc1C(=O)C[n+]1ccn(C)c1.[Br-]`: the Blood glucose was 87%.
Same read-out and setting: the result for `Cn1cc[n+](CC(=O)c2cccc3ccccc23)c1.[Br-]` reads 110%; that for `CC(=O)Nc1cccc(C(=O)C[n+]2ccn(C)c2)c1.[Br-]`, 109%; that for `Cc1ccc(C(=O)C[n+]2ccn(C)c2)c(C)c1.[Br-]`, 79%.
On the same count and under the same terms, next, `Cn1cc[n+](CC(=O)c2ccc3ccccc3c2)c1.[Br-]`: 99%; `Cn1cc[n+](CC(=O)c2ccc(-c3ccccc3)cc2)c1.[Br-]`: 103%; `Cc1cc(C)c(C(=O)C[n+]2ccn(C)c2)c(C)c1.[Br-]`: 97%.
Still for that read-out and setting: next, `COc1cccc(C(O)C[n+]2ccn(C)c2)c1.[I-]` (stereo not drawn): 103%; `CO/N=C(/C[n+]1ccn(C)c1)c1ccc(C)cc1.[I-]`: 81%.
In turn, `COC(=O)Cn1cc[n+](CC(=O)c2ccccc2)c1.[Br-]` had a Blood glucose of 84%.
On the same count and under the same terms, the result for `Cn1cc[n+](CC(=O)c2cccc(Cl)c2)c1.[Br-]` reads 112%; that for `Cn1cc[n+](CC(=O)c2ccc(Cl)cc2)c1.[Br-]`, 93%.
Same read-out and setting: next, `COc1cccc(C(=O)C[n+]2ccn(C)c2SC(C)C)c1.[Br-]`: 121%; `CC(C(=O)c1ccccc1)[n+]1ccn(C)c1.[Br-]` (stereo not drawn): 61%.
The compound `COc1cccc(C(=O)C[n+]2ccn(C)c2)c1OC.[Br-]` had a Blood glucose of 88%.
Compound `COc1cc(OC)cc(C(=O)C[n+]2ccn(C)c2)c1.[Br-]` came in with a Blood glucose of 69%.
On the same count and under the same terms, next, `Cc1cccc(C(=O)C[n+]2ccn(C)c2)c1.[Br-]`: 73%.
On the same count and under the same terms, the result for `Cc1ccc(C(=O)C[n+]2ccccn2)cc1.[Br-]` reads 111%.
Same read-out and setting: next, `COc1cccc(C(=O)Cn2ccnc2)c1`: 121%; `Cn1cc[n+](CC(=O)c2ccc(O)c(O)c2)c1.[Cl-]`: 107%.
Compound `Cn1cc[n+](CC(=O)c2ccc(Cl)c(Cl)c2)c1.[Br-]` registered a Blood glucose of 79%.
On the same count and under the same terms, next, `COc1ccccc1C(=O)C[n+]1ccn(C)c1.[Br-]`: 97%.
Still for that read-out and setting: the result for `COc1cccc(C(=O)C[n+]2ccn(C)c2)c1.[Br-]` reads 72%; that for `Cc1ccc(S(=O)(=O)[O-])cc1.Cn1cc[n+](CC(=O)c2cccc(O)c2)c1`, 87%; that for `CCCOc1cccc(C(=O)C[n+]2ccn(C)c2)c1.[Br-]`, 72%.
Same read-out and setting: the result for `Cc1ccc(C(=O)C[n+]2ccn(C)c2)cc1C.[Br-]` reads 95%.
`COc1cccc(C(=O)Cn2ccn(C)c2=S)c1` gave a Blood glucose of 80%.
Still for that read-out and setting: next, `COc1cccc(C(=O)C[n+]2ccn(-c3ccccc3)c2)c1.[Br-]`: 91%.
On the same count and under the same terms, next, `COc1cccc(C(=O)CC[n+]2ccn(C)c2)c1.[I-]`: 94%; `Cc1ccc(C(=O)C[n+]2csc3ccccc32)cc1.[Br-]`: 108%; `CCOc1ccc(C(=O)C[n+]2ccn(C)c2)cc1.[Br-]`: 104%.
`CCc1ccc(C(=O)C[n+]2ccn(C)c2)cc1.[Br-]` displayed a Blood glucose of 88%.
Same read-out and setting: next, `COc1ccc(OC)c(C(=O)C[n+]2ccn(C)c2)c1.[Br-]`: 86%.
